In brackets after ≈: the same amount, converted by molar mass.
Key:
Format in all cases: functional
Streptococcus pyogenes [1] = assay: Ratio of MBC to MIC for inducibly erythromycin resistant Streptococcus pyogenes 01-968 expressing i-ermA
Streptococcus pneumoniae [2] = assay: Antimicrobial activity against erythromycin-susceptible Streptococcus pneumoniae ATCC 49619 incubated in CAMHB medium for 20 to 24 hrs by two-fold microbroth dilution method
Staphylococcus aureus [3] = assay: Antimicrobial activity against constitutively erythromycin resistant and methicillin resistant Staphylococcus aureus PU20 expressing c-ermC incubated in CAMHB medium for 20 hrs by two-fold microbroth dilution method; conditions: PU20, 20 h
Procedure, shortened: (§1)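 Purified fresh Staphylococcus isolate at about 5×10^5 CFU/ml final in CAMHB, 35 °C for 20 h. Each run included ATCC strains and reference antibiotics as QC, plus an antibiotic-free growth control.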

Streptococcus pneumoniae [4] = assay: Ratio of MBC to MIC for erythromycin-susceptible Streptococcus pneumoniae ATCC 49619
Staphylococcus aureus [5] = assay: Bactericidal activity against inducibly erythromycin-resistant and methicillin resistant Staphylococcus aureus PU32 expressing i-ermA assessed as reduction in colony formation incubated in CAMHB medium for 20 hrs followed by 24 hrs subculturing in the medium without test compound
Staphylococcus aureus [6] = assay: Antimicrobial activity against inducibly erythromycin-resistant and methicillin resistant Staphylococcus aureus PU32 expressing i-ermA incubated in CAMHB medium for 20 hrs by two-fold microbroth dilution method; conditions: PU32, 20 h; procedure, shortened: as §1
Haemophilus influenzae [7] = assay: Antimicrobial activity against azithromycin-susceptible Haemophilus influenzae ATCC 49247 incubated in HTM broth medium for 20 to 24 hrs by two-fold microbroth dilution method
Streptococcus pneumoniae [8] = assay: Bactericidal activity against mef-encoded erythromycin resistant Streptococcus pneumoniae PU09 assessed as reduction in colony formation incubated in CAMHB medium for 20 to 24 hrs followed by 24 hrs subculturing in the medium without test compound
Streptococcus pneumoniae [9] = assay: Bactericidal activity against erythromycin-susceptible Streptococcus pneumoniae ATCC 49619 assessed as reduction in colony formation incubated in CAMHB medium for 20 to 24 hrs followed by 24 hrs subculturing in the medium without test compound
Staphylococcus aureus [10] = assay: Ratio of MBC to MIC for inducibly erythromycin-resistant and methicillin resistant Staphylococcus aureus PU32 expressing i-ermA
Staphylococcus aureus [11] = assay: Ratio of MBC to MIC for constitutively erythromycin resistant and methicillin-resistant Staphylococcus aureus PU20 expressing c-ermC
Staphylococcus aureus [12] = assay: Bactericidal activity against constitutively erythromycin resistant and methicillin-resistant Staphylococcus aureus PU20 expressing c-ermC assessed as reduction in colony formation incubated in CAMHB medium for 20 hrs followed by 24 hrs subculturing in the medium without test compound
Haemophilus influenzae [13] = assay: Ratio of MBC to MIC for azithromycin-susceptible Haemophilus influenzae ATCC 49247
Streptococcus pneumoniae [14] = assay: Antimicrobial activity against mef-encoded erythromycin resistant Streptococcus pneumoniae PU09 incubated in CAMHB medium for 20 to 24 hrs by two-fold microbroth dilution method
Streptococcus pyogenes [15] = assay: Antimicrobial activity against inducibly erythromycin resistant Streptococcus pyogenes 01-968 expressing i-ermA incubated in CAMHB medium for 20 to 24 hrs by two-fold microbroth dilution method
Streptococcus pyogenes [16] = assay: Bactericidal activity against inducibly erythromycin resistant Streptococcus pyogenes 01-968 expressing i-ermA assessed as reduction in colony formation incubated in CAMHB medium for 20 to 24 hrs followed by 24 hrs subculturing in the medium without test compound
Haemophilus influenzae [17] = assay: Bactericidal activity against azithromycin-susceptible Haemophilus influenzae ATCC 49247 assessed as reduction in colony formation incubated in HTM broth medium for 20 to 24 hrs followed by 24 hrs subculturing in the medium without test compound
Moraxella catarrhalis [18] = assay: Bactericidal activity against erythromycin-susceptible Moraxella catarrhalis 13L332 assessed as reduction in colony formation incubated in CAMHB medium for 20 hrs followed by 24 hrs subculturing in the medium without test compound
Streptococcus pneumoniae [19] = assay: Ratio of MBC to MIC for mef-encoded erythromycin resistant Streptococcus pneumoniae PU09
Staphylococcus aureus [20] = assay: Antimicrobial activity against inducibly erythromycin-resistant Staphylococcus aureus PU32 expressing i-ermA incubated in CAMHB medium for 20 hrs by two-fold microbroth dilution method; conditions: PU32, 20 h
Procedure, shortened: (§2)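 Purified fresh Staphylococcus isolate at about 5×10^5 CFU/ml final in CAMHB, 35 °C for 20 h. […] Each run included ATCC strains and reference antibiotics as QC, plus an antibiotic-free growth control.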

[21] = test system: Staphylococcus epidermidis; assay: Antimicrobial activity against Staphylococcus epidermidis E1 incubated in CAMHB medium for 20 hrs by two-fold microbroth dilution method; conditions: E1, 20 h
Procedure, shortened: (§3)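 Clinical isolates and ATCC strains, purified by plate activation and used fresh; inoculum about 5×10^5 CFU/ml final. Grown in CAMHB at 35 °C for 20 h.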

Streptococcus pyogenes [22] = assay: Antimicrobial activity against erythromycin-susceptible Streptococcus pyogenes A3 incubated in CAMHB medium for 20 to 24 hrs by two-fold microbroth dilution method
Moraxella catarrhalis [23] = assay: Ratio of MBC to MIC for erythromycin-susceptible Moraxella catarrhalis 13L332
Moraxella catarrhalis [24] = assay: Antimicrobial activity against erythromycin-susceptible Moraxella catarrhalis 13L332 incubated in CAMHB medium for 20 hrs by two-fold microbroth dilution method; conditions: 13L332, 20 h; procedure, shortened: as §3
Streptococcus pneumoniae [25] = assay: Antimicrobial activity against constitutively erythromycin resistant Streptococcus pneumoniae PU27 expressing c-erm incubated in CAMHB medium for 20 to 24 hrs by two-fold microbroth dilution method
Procedure, shortened: (§4)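 Purified fresh Streptococcus isolate at about 5×10^5 CFU/ml final in CAMHB with 5% horse serum, 35 °C for 20–24 h. […] Each run included ATCC strains and reference antibiotics as QC, plus an antibiotic-free growth control.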

Staphylococcus aureus [26] = assay: Antimicrobial activity against inducibly erythromycin resistant Staphylococcus aureus PU64 expressing i-ermA incubated in CAMHB medium for 20 hrs by two-fold microbroth dilution method; conditions: PU64, 20 h; procedure, shortened: as §2
Staphylococcus aureus [27] = assay: Antimicrobial activity against erythromycin-susceptible Staphylococcus aureus ATCC 29213 incubated in CAMHB medium for 20 hrs by two-fold microbroth dilution method; conditions: ATCC 29213, 20 h; procedure, shortened: as §3
Staphylococcus aureus [28] = assay: Antimicrobial activity against constitutively erythromycin resistant Staphylococcus aureus PU20 expressing c-ermC incubated in CAMHB medium for 20 hrs by two-fold microbroth dilution method; conditions: PU20, 20 h; procedure, shortened: as §2
Streptococcus pyogenes [29] = assay: Antimicrobial activity against constitutively erythromycin resistant Streptococcus pyogenes A2 expressing c-erm incubated in CAMHB medium for 20 to 24 hrs by two-fold microbroth dilution method; procedure, shortened: as §4

Compound: CC[C@H]1OC(=O)[C@H](C)[C@@H](OC(=O)CCNCCCc2ccc(-n3ccnc3)cc2)[C@H](C)[C@@H](O[C@@H]2O[C@H](C)C[C@H](N(C)C)[C@H]2O)[C@](C)(OC)C[C@@H](C)/C(=N\OC)[C@H](C)[C@H]2OC(=O)O[C@@]21C
- Ratio (Streptococcus pyogenes [1]): 2
- MIC (Streptococcus pneumoniae [2]): 2 µg/mL (≈ 2.22 µM)
- MIC (Staphylococcus aureus [3]): 64 µg/mL (≈ 71.1 µM)
- Ratio (Streptococcus pneumoniae [4]): 2
- MBC (Staphylococcus aureus [5]): 128 µg/mL (≈ 142 µM)
- MIC (Staphylococcus aureus [6]): 64 µg/mL (≈ 71.1 µM)
- MIC (Haemophilus influenzae [7]): 256 µg/mL (≈ 284 µM)
- MBC (Streptococcus pneumoniae [8]): 8 µg/mL (≈ 8.89 µM)
- MBC (Streptococcus pneumoniae [9]): 4 µg/mL (≈ 4.44 µM)
- Ratio (Staphylococcus aureus [10]): 2
- Ratio (Staphylococcus aureus [11]): >4
- MBC (Staphylococcus aureus [12]): > 256 µg/mL
- Ratio (Haemophilus influenzae [13]): 1
- MIC (Streptococcus pneumoniae [14]): 4 µg/mL (≈ 4.44 µM)
- MIC (Streptococcus pyogenes [15]): 16 µg/mL (≈ 17.8 µM)
- MBC (Streptococcus pyogenes [16]): 32 µg/mL (≈ 35.6 µM)
- MBC (Haemophilus influenzae [17]): 256 µg/mL (≈ 284 µM)

Compound: CC[C@H]1OC(=O)[C@H](C)[C@@H](O[C@H]2C[C@@](C)(OC)[C@@H](O)[C@H](C)O2)[C@H](C)[C@@H](O[C@@H]2O[C@H](C)C[C@H](N(C)C)[C@H]2O)[C@](C)(OC)C[C@@H](C)C(=O)[C@H](C)[C@@H](O)[C@]1(C)O [CLARITHROMYCIN]
- Ratio (Streptococcus pyogenes [1]): >8
- MBC (Moraxella catarrhalis [18]): 0.125 µg/mL (≈ 0.167 µM)
- MIC (Streptococcus pneumoniae [2]): 0.06 to 0.064 µg/mL (≈ 0.0802 to 0.0856 µM)
- Ratio (Streptococcus pneumoniae [19]): 2 - 8
- MIC (Staphylococcus aureus [3]): > 256 µg/mL
- MIC (Staphylococcus aureus [20]): > 256 µg/mL
- Ratio (Streptococcus pneumoniae [4]): 2 - 4
- MBC (Staphylococcus aureus [5]): > 256 µg/mL
- MIC (Staphylococcus aureus [6]): 32 µg/mL (≈ 42.8 µM)
- MIC [21]: > 256 µg/mL
- MIC (Haemophilus influenzae [7]): 4 µg/mL (≈ 5.35 µM)
- MIC (Streptococcus pyogenes [22]): ≤ 0.032 µg/mL
- Ratio (Moraxella catarrhalis [23]): 4
- MBC (Streptococcus pneumoniae [8]): 8 to 32 µg/mL (≈ 10.7 to 42.8 µM)
- MBC (Streptococcus pneumoniae [9]): 0.125 to 0.25 µg/mL (≈ 0.167 to 0.334 µM)
- Ratio (Staphylococcus aureus [10]): >8
- MIC (Moraxella catarrhalis [24]): 0.031 µg/mL (≈ 0.0414 µM)
- MIC (Streptococcus pneumoniae [25]): 4 µg/mL (≈ 5.35 µM)
- MBC (Staphylococcus aureus [12]): > 256 µg/mL
- MIC (Staphylococcus aureus [26]): > 256 µg/mL
- MIC (Staphylococcus aureus [27]): 0.25 µg/mL (≈ 0.334 µM)
- MIC (Staphylococcus aureus [28]): > 256 µg/mL
- MIC (Streptococcus pyogenes [29]): 128 µg/mL (≈ 171 µM)
- Ratio (Haemophilus influenzae [13]): 2
- MIC (Streptococcus pneumoniae [14]): 4 µg/mL (≈ 5.35 µM)
- MIC (Streptococcus pyogenes [15]): 1 to 8 µg/mL (≈ 1.34 to 10.7 µM)
- MBC (Streptococcus pyogenes [16]): 8 to 64 µg/mL (≈ 10.7 to 85.6 µM)
- MBC (Haemophilus influenzae [17]): 8 µg/mL (≈ 10.7 µM)

Compound: CC[C@H]1OC(=O)[C@H](C)[C@@H](OC(=O)CCNCCCCc2cccnc2)[C@H](C)[C@@H](O[C@@H]2O[C@H](C)C[C@H](N(C)C)[C@H]2O)[C@](C)(OC)C[C@@H](C)/C(=N\OC)[C@H](C)[C@H]2OC(=O)O[C@@]21C
- Ratio (Streptococcus pyogenes [1]): 2
- MIC (Streptococcus pneumoniae [2]): 1 µg/mL (≈ 1.18 µM)
- Ratio (Streptococcus pneumoniae [19]): 2
- MIC (Staphylococcus aureus [3]): 256 µg/mL (≈ 302 µM)
- Ratio (Streptococcus pneumoniae [4]): 4
- MBC (Staphylococcus aureus [5]): > 256 µg/mL
- MIC (Staphylococcus aureus [6]): 128 µg/mL (≈ 151 µM)
- MIC (Haemophilus influenzae [7]): 128 µg/mL (≈ 151 µM)
- MBC (Streptococcus pneumoniae [8]): 4 µg/mL (≈ 4.71 µM)
- MBC (Streptococcus pneumoniae [9]): 4 µg/mL (≈ 4.71 µM)
- Ratio (Staphylococcus aureus [11]): 1
- MBC (Staphylococcus aureus [12]): 256 µg/mL (≈ 302 µM)
- Ratio (Haemophilus influenzae [13]): 2
- MIC (Streptococcus pneumoniae [14]): 2 µg/mL (≈ 2.36 µM)
- MIC (Streptococcus pyogenes [15]): 64 µg/mL (≈ 75.4 µM)
- MBC (Streptococcus pyogenes [16]): 128 µg/mL (≈ 151 µM)
- MBC (Haemophilus influenzae [17]): 256 µg/mL (≈ 302 µM)
